ChEMBL document CHEMBL3352730, “Synthesis and effects on cell viability of flavonols and 3-methyl ether derivatives on human leukemia cells” (Eur J Med Chem, 2014)
The source made the active and inactive calls. The rule behind the calls is not given here.

Key:
U-937 [1] = assay: Increase in DR5 expression in human U937 cells at 10 30 uM after 24 hrs by immunoblotting method; format: functional, cell-based
Procedure, shortened: (§1)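 HL-60 and U937 cells were treated with increasing concentrations for 24 h. Lysates were immunoblotted for TRAIL, DR4 and DR5.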

HL-60 [2] = assay: Increase in DR4 expression in human HL60 cells at 10 30 uM after 24 hrs by immunoblotting method; format: functional, cell-based; procedure, shortened: as §1
U-937 [3] = assay: Induction of apoptosis in human U937 cells assessed as pro-caspase-6 cleavage by Western blotting method; format: functional, cell-based
Procedure, shortened: (§2)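 Cells were exposed to a range of compound concentrations and harvested at 24 h. Lysates were immunoblotted for caspase proforms and cleaved forms, and for Bcl-2 family proteins.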

MOLT-3 [4] = assay: Induction of apoptosis in human MOLT3 cells assessed as pro-caspase-7 cleavage by Western blotting method; format: functional, cell-based; procedure, shortened: as §2
HL-60 [5] = assay: Induction of apoptosis in human HL60 cells assessed as pro-caspase-7 cleavage by Western blotting method; format: functional, cell-based; procedure, shortened: as §2
U-937 [6] = assay: Induction of cell cycle arrest in human U937 cells assessed as accumulation at subG1 phase at 1 uM after 24 hrs by propidium iodide staining based flow cytometry (reference value: 3.9 +/- 0.8%); format: functional
U-937 [7] = assay: Induction of apoptosis in human U937 cells assessed as increase in caspase 3/7 activity using DEVD-pNA substrate at 10 uM after 24 hrs; format: functional, cell-based
Procedure, shortened: (§3)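 Cells were given 10 µM for 24 h. Lysates were assayed for cleavage of DEVD-pNA (caspase-3/7), IETD-pNA (caspase-8) and LEHD-pNA (caspase-9). Results are expressed as fold over control, from three independent experiments in triplicate.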

HL-60 [8] = assay: Induction of cell cycle arrest in human HL60 cells assessed as accumulation at G1 phase at 3 uM after 48 hrs by propidium iodide staining based flow cytometry (reference value: 60.4 +/- 0.4%); format: functional
HL-60 [9] = assay: Induction of cell cycle arrest in human HL60 cells assessed as accumulation at G1 phase at 3 uM after 24 hrs by propidium iodide staining based flow cytometry (reference value: 53 +/- 1.1%); format: functional
HL-60 [10] = assay: Induction of apoptosis in human HL60 cells assessed as pro-caspase-4 processing by Western blotting method; format: functional, cell-based
[11] = Cytotoxicity against human HL60/MX1 cells after 72 hrs by MTT assay; format: functional, cell-based; conditions: HL60/MX1, 72 h
Procedure, shortened: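 MTT colorimetric assay with 72 h continuous exposure. IC50 was fitted per experiment by non-linear regression. Values are means with SE from at least three independent experiments, each run in triplicate.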

U-937 [12] = assay: Induction of cell cycle arrest in human U937 cells assessed as accumulation at G2/M phase at 3 uM after 24 hrs by propidium iodide staining based flow cytometry (reference value: 22.8 +/- 1.6%); format: functional
HL-60 [13] = assay: Induction of apoptosis in human HL60 cells assessed as pro-caspase-9 cleavage by Western blotting method; format: functional, cell-based; procedure, shortened: as §2
U-937 [14] = assay: Induction of cell cycle arrest in human U937 cells assessed as accumulation at S phase at 10 uM after 48 hrs by propidium iodide staining based flow cytometry (reference value: 18.9 +/- 0.2%); format: functional
U-937 [15] = assay: Induction of cell cycle arrest in human U937 cells assessed as accumulation at subG1 phase at 10 uM after 24 hrs by propidium iodide staining based flow cytometry (reference value: 3.9 +/- 0.8%); format: functional
U-937 [16] = assay: Induction of apoptosis in human U937 cells assessed as increase in caspase 8 activity using IETD-pNA substrate at 10 uM after 24 hrs; format: functional, cell-based; procedure, shortened: as §3
HL-60 [17] = assay: Induction of cell cycle arrest in human HL60 cells assessed as accumulation at S phase at 1 uM after 12 hrs by propidium iodide staining based flow cytometry (reference value: 14.7 +/- 0.3%); format: functional
MOLT-3 [18] = assay: Induction of apoptosis in human MOLT3 cells assessed as pro-caspase-6 cleavage by Western blotting method; format: functional, cell-based; procedure, shortened: as §2
MOLT-3 [19] = assay: Induction of apoptosis in human MOLT3 cells assessed as increase in caspase 9 activity using LEHD-pNA substrate at 10 uM after 24 hrs; format: functional, cell-based; procedure, shortened: as §3
U-937 [20] = assay: Induction of cell cycle arrest in human U937 cells assessed as accumulation at S phase at 10 uM after 24 hrs by propidium iodide staining based flow cytometry (reference value: 18.6 +/- 0.3%); format: functional
U-937 [21] = assay: Induction of cell cycle arrest in human U937 cells assessed as accumulation at subG1 phase at 3 uM after 48 hrs by propidium iodide staining based flow cytometry (reference value: 6.7 +/- 0.3%); format: functional
U-937 [22] = assay: Induction of cell cycle arrest in human U937 cells assessed as accumulation at G1 phase at 1 uM after 24 hrs by propidium iodide staining based flow cytometry (reference value: 49.8 +/- 1.5%); format: functional
HL-60 [23] = assay: Induction of apoptosis in human HL60 cells assessed as nuclear chromatin condensation at 30 uM after 24 hrs by Hoechst 33258 staining based fluorescence microscopy; format: functional, cell-based
Procedure, shortened: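 HL-60 cells were treated at 30 µM for 24 h, stained with Hoechst 33258, and scored for chromatin condensation by fluorescence microscopy.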

U-937 [24] = assay: Induction of cell cycle arrest in human U937 cells assessed as accumulation at subG1 phase at 10 uM after 48 hrs by propidium iodide staining based flow cytometry (reference value: 6.7 +/- 0.3%); format: functional
HL-60 [25] = assay: Reduction in Bid expression in human HL60 cells by Western blotting method; format: functional, cell-based
Procedure, shortened: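 Cells (HL-60, Molt-3 or U937) were incubated with increasing concentrations of compound and harvested at 24 h. Cell lysates were then immunoblotted for Bid and other Bcl-2 family members.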

HL-60 [26] = assay: Induction of apoptosis in human HL60 cells assessed as increase in caspase 8 activity using IETD-pNA substrate at 10 uM after 24 hrs; format: functional; procedure, shortened: as §3
U-937 [27] = assay: Induction of cell cycle arrest in human U937 cells assessed as accumulation at S phase at 3 uM after 24 hrs by propidium iodide staining based flow cytometry (reference value: 18.6 +/- 0.3%); format: functional
MOLT-3 [28] = assay: Induction of apoptosis in human MOLT3 cells assessed as pro-caspase-3 cleavage by Western blotting method; format: functional, cell-based; procedure, shortened: as §2
U-937 [29] = assay: Increase in DR4 expression in human U937 cells at 10 30 uM after 24 hrs by immunoblotting method; format: functional, cell-based; procedure, shortened: as §1
U-937 [30] = assay: Induction of cell cycle arrest in human U937 cells assessed as accumulation at subG1 phase at 10 uM after 12 hrs by propidium iodide staining based flow cytometry (reference value: 4.6 +/- 0.9%); format: functional
MOLT-3 [31] = assay: Induction of apoptosis in human MOLT3 cells assessed as increase in caspase 8 activity using IETD-pNA substrate at 10 uM after 24 hrs; format: functional, cell-based; procedure, shortened: as §3
HL-60 [32] = assay: Induction of apoptosis in human HL60 cells assessed as DNA fragmentation at 30 uM after 24 hrs by ethidium bromide staining based agarose gel electrophoresis method; format: functional, cell-based
Procedure, shortened: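 HL-60 cells were treated for 24 h. Genomic DNA was extracted, run on an agarose gel, stained with ethidium bromide and viewed under UV.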

HL-60 [33] = assay: Induction of cell cycle arrest in human HL60 cells assessed as accumulation at subG1 phase at 3 uM after 12 hrs by propidium iodide staining based flow cytometry (reference value: 6.1 +/- 0.5%); format: functional
U-937 [34] = assay: Induction of cell cycle arrest in human U937 cells assessed as accumulation at G2/M phase at 1 uM after 48 hrs by propidium iodide staining based flow cytometry (reference value: 19.1 +/- 1.1%); format: functional

Structure (SMILES): O=c1c(O)c(-c2ccc(Br)cc2)oc2ccccc12
- Activity (U-937 [1]): Active
- Activity (HL-60 [2]): Active
- Activity (U-937 [3]): Active
- Activity (MOLT-3 [4]): Active
- Activity (HL-60 [5]): Active
- Activity (U-937 [6]): 3.7%
- Activity (U-937 [7]): Active
- Activity (HL-60 [8]): 40.4%
- Activity (HL-60 [9]): 50.1%
- Activity (HL-60 [10]): Active
- IC50 [11]: 6.5 µM
- Activity (U-937 [12]): 21.7%
- Activity (HL-60 [13]): Active
- Activity (U-937 [14]): 11.9%
- Activity (U-937 [15]): 13.8%
- Activity (U-937 [16]): Active
- Activity (HL-60 [17]): 15.6%
- Activity (MOLT-3 [18]): Active
- Activity (MOLT-3 [19]): Active
- Activity (U-937 [20]): 23.7%
- Activity (U-937 [21]): 16.3%
- Activity (U-937 [22]): 47.4%
- Activity (HL-60 [23]): Active
- Activity (U-937 [24]): 45.7%
- Activity (HL-60 [25]): Active
- fold change (FC) (HL-60 [26]): 1.7
- Activity (U-937 [27]): 24.7%
- Activity (MOLT-3 [28]): Active
- Activity (U-937 [29]): Active
- Activity (U-937 [30]): 4.3%
- Activity (MOLT-3 [31]): Active
- Activity (HL-60 [32]): Active
- Activity (HL-60 [33]): 6.3%
- Activity (U-937 [34]): 19.9%
